Reference: publication PMC7880549 (Bioorganic & medicinal chemistry, 2020)

Tests used:
UCHL5 [1] = molecular target: T1, UCHL5 (Homo sapiens, UniProt Q9Y5K5); test: in vitro DUB assay with purified UCHL5 and Ub-rhodamine 110; format: biochemical
T1 sequence (Q9Y5K5 1-329): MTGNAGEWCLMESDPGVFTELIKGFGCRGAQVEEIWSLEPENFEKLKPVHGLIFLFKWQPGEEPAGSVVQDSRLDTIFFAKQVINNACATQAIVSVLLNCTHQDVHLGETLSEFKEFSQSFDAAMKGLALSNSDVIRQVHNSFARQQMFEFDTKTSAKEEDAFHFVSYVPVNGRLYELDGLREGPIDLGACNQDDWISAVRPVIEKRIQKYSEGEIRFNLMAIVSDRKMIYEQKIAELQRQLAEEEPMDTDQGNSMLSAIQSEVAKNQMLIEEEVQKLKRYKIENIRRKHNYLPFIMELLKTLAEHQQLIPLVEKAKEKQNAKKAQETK

UCHL5 [2] = molecular target: T1, UCHL5; format: biochemical; settings: MDA-MB-231 lysate pre-incubated 30 min, Ub-VS 1 μM
In short: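 Lysate (20 μg protein) was pre-incubated with test compound at RT, then Ub-VS was added for 11 min at RT. After SDS quench and 12% SDS-PAGE, blots were probed for UCHL5 band shift and β-actin. Two independent experiments were run.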

improved potency versus TAB1 (UCHL5 [1]; TAB2 vs TAB1) | concentrations inhibiting UCHL5/Ub-VS conjugation (UCHL5 [2]) [µM] | improvement of IC50 compared to TA (UCHL5 [1]; TAA1 vs TA) | SMILES
ca. 2.5 fold | 25 to 50 | – | Nc1ccc(-c2cn(Cc3cc(C(=O)O)cc(-c4cccc(C(=O)O)c4)c3)nn2)cc1 [TAB2]
– | – | ca. 33 fold | CC(C(=O)O)c1ccc(C(=O)c2cccc(-c3ccccc3C(=O)O)c2)s1 (stereo not drawn) [TAA1]
